This sample holds only a part of the variants without activity.
B1: tRNA (parent)
chain: GUUCCGUUGGCGUAAUGGUAACGCGUCUCCCUCCUAAGGAGAAGACUGCGGGUUCGAGUCCCGUACGGAACG

Variants of: B1
Assay: yeast fitness relative to wild type (ratio to wild type); higher = fitter; tRNA-Arg(CCU), competitive growth, 37 C, YPD
Outline: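 The tRNA-Arg(CCU) gene variants were made by chemical synthesis with a 3% per-site mutation rate at 69 sites and inserted at the native genomic locus of Saccharomyces cerevisiae. After pooling, the strains were competed in YPD at 37°C for 24 hours in six parallel replicates. Gene amplicons from the start population and each end population were read by 100-nucleotide paired-end sequencing, and Darwinian fitness relative to wild type was taken from genotype frequency changes. Genotypes needed ≥ 100 starting reads, and estimates < 0.5 were set to 0.5.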

Q: For C31A U59G, which yeast fitness is on record?
A: The yeast fitness was 0.771.

Q: For C46U C62U, which yeast fitness is on record?
A: The yeast fitness was 1.

Q: Which yeast fitness does the source give for A21C C29A G41A U54A here?
A: Its yeast fitness is no more than 0.5.

Q: For G12A U26C C27U C33A A45C C62G A69U, which yeast fitness is on record?
A: Its yeast fitness is 0.553.

Q: Which yeast fitness does the source give for C4U G23C A36C C55G A57U G67A here?
A: The yeast fitness was no more than 0.5.

Q: For C4G A20U C31G G51A, which yeast fitness is on record?
A: The yeast fitness was no more than 0.5.

Q: Which yeast fitness does the source give for A37C G67U here?
A: Its yeast fitness is 0.828.

Q: Which yeast fitness does the source give for A14G G18C A21U C29G G67A here?
A: The yeast fitness was no more than 0.5.

Q: For U13C G38A C49U, which yeast fitness is on record?
A: The yeast fitness was no more than 0.5.

Q: Which yeast fitness does the source give for A15C C24G C34U A43G here?
A: Its yeast fitness is no more than 0.5.

Q: For G10C C34U G39U A40C, which yeast fitness is on record?
A: The yeast fitness was no more than 0.5.

Q: For A15G C27A A36G A43G A65G, which yeast fitness is on record?
A: The yeast fitness was 0.571.

Q: With C5U A42G A45U C60G as the variant, how does the yeast fitness read?
A: Its yeast fitness is no more than 0.5.

Q: Which yeast fitness does the source give for G17C A37G G56C here?
A: The yeast fitness was no more than 0.5.

Q: For C4U C5A C61U, which yeast fitness is on record?
A: The yeast fitness was 0.719.

Q: For C11G C49U C62U A70U, which yeast fitness is on record?
A: The yeast fitness was no more than 0.5.

Q: For G6C U7G G17C U53A, which yeast fitness is on record?
A: The yeast fitness was no more than 0.5.

Q: With U3A C11A as the variant, how does the yeast fitness read?
A: The yeast fitness was 0.607.

Q: With C4U C27G A65U A70G as the variant, how does the yeast fitness read?
A: The yeast fitness was no more than 0.5.

Q: For C5G U13C C22G C33A, which yeast fitness is on record?
A: The yeast fitness was 0.635.

Q: For C4U C27U C29G A42C C55G, which yeast fitness is on record?
A: Its yeast fitness is no more than 0.5.

Q: With A42U A43C C49G A65C as the variant, how does the yeast fitness read?
A: The yeast fitness was no more than 0.5.

Q: With G38A C55A G68A as the variant, how does the yeast fitness read?
A: The yeast fitness was no more than 0.5.

Q: For G39C U59C U64C A70C, which yeast fitness is on record?
A: The yeast fitness was no more than 0.5.

Q: Which yeast fitness does the source give for G12A A65U here?
A: The yeast fitness was 0.861.

Q: With A14U A15G C24U C31U C61U as the variant, how does the yeast fitness read?
A: The yeast fitness was no more than 0.5.

Q: With G58C C66A as the variant, how does the yeast fitness read?
A: Its yeast fitness is 0.717.

Q: For G9A G12C G25C C30G C31A G50A G51C, which yeast fitness is on record?
A: The yeast fitness was no more than 0.5.

Q: Which yeast fitness does the source give for G9A U19G A37C A43U C46G here?
A: Its yeast fitness is 0.581.

Q: Which yeast fitness does the source give for C5G G9C A20U A21G C24G C27G G68A here?
A: Its yeast fitness is no more than 0.5.

Q: With G12C C30A A42G as the variant, how does the yeast fitness read?
A: The yeast fitness was 0.562.

Q: Which yeast fitness does the source give for U59A C66U here?
A: Its yeast fitness is 0.815.

Q: With C62G A65G A70U as the variant, how does the yeast fitness read?
A: Its yeast fitness is no more than 0.5.

Q: Which yeast fitness does the source give for C27U C31G A69C here?
A: Its yeast fitness is 0.604.

Q: With C5U A14G U26C C30U A42C C61G as the variant, how does the yeast fitness read?
A: Its yeast fitness is no more than 0.5.

Q: With G10A C11U G58C A65U as the variant, how does the yeast fitness read?
A: The yeast fitness was no more than 0.5.

Q: Which yeast fitness does the source give for U2G G10A A69C here?
A: Its yeast fitness is no more than 0.5.

Q: Which yeast fitness does the source give for A14G G23A C60A here?
A: Its yeast fitness is no more than 0.5.

Q: With U13A A14C C22A G48C A69U as the variant, how does the yeast fitness read?
A: Its yeast fitness is no more than 0.5.

Q: For C22U A40U U64A, which yeast fitness is on record?
A: Its yeast fitness is no more than 0.5.

Q: With C22G as the variant, how does the yeast fitness read?
A: The yeast fitness was 0.988.

Q: With C29U C49A U64C as the variant, how does the yeast fitness read?
A: Its yeast fitness is 0.597.

Q: Which yeast fitness does the source give for C24U C29A U32A C46G A70C here?
A: Its yeast fitness is no more than 0.5.

Q: Which yeast fitness does the source give for A14U U32C A40C G67A here?
A: The yeast fitness was 0.529.

Q: Which yeast fitness does the source give for U3C C31U G39A G44A C61U here?
A: The yeast fitness was no more than 0.5.

Q: With G9C A40U C66U as the variant, how does the yeast fitness read?
A: The yeast fitness was 0.622.

Q: Which yeast fitness does the source give for C5A U26A C27G C30G A36U G38C C46U C49G A65U here?
A: The yeast fitness was no more than 0.5.

Q: Which yeast fitness does the source give for C11G C24U U28C G51A here?
A: The yeast fitness was no more than 0.5.

Q: For U8C A14U C22G C30U, which yeast fitness is on record?
A: Its yeast fitness is 0.581.

Q: For C55G G58C, which yeast fitness is on record?
A: The yeast fitness was 0.587.

Q: Which yeast fitness does the source give for A37C C46U A65C here?
A: The yeast fitness was 0.638.

Q: With U2C C24U G25C U26A A57G as the variant, how does the yeast fitness read?
A: Its yeast fitness is 0.878.

Q: With C22U C34G A36U as the variant, how does the yeast fitness read?
A: The yeast fitness was 0.519.

Q: For C55A A70G, which yeast fitness is on record?
A: The yeast fitness was 0.557.

Q: Which yeast fitness does the source give for C5A C29G G67C here?
A: Its yeast fitness is 0.588.

Q: With C24U C49A U64C as the variant, how does the yeast fitness read?
A: Its yeast fitness is 1.04.

Q: For U8C A14C G18A C31U A45G, which yeast fitness is on record?
A: The yeast fitness was no more than 0.5.

Q: Which yeast fitness does the source give for C5U A15G U19A A21U C34U here?
A: Its yeast fitness is no more than 0.5.

Q: For U3G C5U G10A C55U, which yeast fitness is on record?
A: Its yeast fitness is no more than 0.5.

Q: With G25C A43C C49U as the variant, how does the yeast fitness read?
A: Its yeast fitness is 0.632.

Q: Which yeast fitness does the source give for C11U U13A C46G C62G here?
A: Its yeast fitness is no more than 0.5.

Q: Which yeast fitness does the source give for U7A G17A U59A here?
A: Its yeast fitness is no more than 0.5.

Q: With C11G A21U G39C G44A U47A as the variant, how does the yeast fitness read?
A: The yeast fitness was no more than 0.5.

Q: For C4A U8A, which yeast fitness is on record?
A: The yeast fitness was 0.694.

Q: With A14C C27A C31A as the variant, how does the yeast fitness read?
A: Its yeast fitness is 0.588.

Q: With C5U A65U as the variant, how does the yeast fitness read?
A: The yeast fitness was 0.999.

Q: For A15U A37G A42C C49G C61U, which yeast fitness is on record?
A: Its yeast fitness is no more than 0.5.

Q: Which yeast fitness does the source give for C31U A43G here?
A: The yeast fitness was 1.06.

Q: Which yeast fitness does the source give for U54C C66G here?
A: Its yeast fitness is 0.803.

Q: With C24U A45U A65G as the variant, how does the yeast fitness read?
A: The yeast fitness was 0.623.

Q: With U8C G51A C62A as the variant, how does the yeast fitness read?
A: The yeast fitness was no more than 0.5.

Q: Which yeast fitness does the source give for C11G A14U C34A A69C here?
A: The yeast fitness was no more than 0.5.

Q: Which yeast fitness does the source give for U3A C27A C30G G39A here?
A: The yeast fitness was no more than 0.5.

Q: With C22G C27G C29G C34A G44C G56A A57G as the variant, how does the yeast fitness read?
A: Its yeast fitness is 0.529.

Q: For A37C C46G C62U, which yeast fitness is on record?
A: The yeast fitness was 0.872.

Q: For A15C U19A A21G C22G C30U C55G, which yeast fitness is on record?
A: The yeast fitness was no more than 0.5.

Q: For U19C C29G C61U C66A, which yeast fitness is on record?
A: The yeast fitness was no more than 0.5.

Q: For C11U U26A C60A, which yeast fitness is on record?
A: The yeast fitness was no more than 0.5.

Q: Which yeast fitness does the source give for U8A U26G here?
A: Its yeast fitness is 0.666.

Q: For G12C G18C G50C, which yeast fitness is on record?
A: The yeast fitness was no more than 0.5.

Q: For C24A A43G, which yeast fitness is on record?
A: The yeast fitness was 0.597.

Q: For G41C A43U U64C, which yeast fitness is on record?
A: Its yeast fitness is 0.959.

Q: For G6C G9A A21U U28G C34U A45C, which yeast fitness is on record?
A: Its yeast fitness is no more than 0.5.

Q: Which yeast fitness does the source give for G12C C33G G44C A69C here?
A: The yeast fitness was no more than 0.5.

Source: the RNAGym collection of RNA variant scans (doi:10.1126/science.aae0568)
